This note sets out measurements from ChEMBL document CHEMBL1129041, “Design of orally active dual inhibitors of neutral endopeptidase and angiotensin-converting enzyme with long duration of action” (J Med Chem, 1996).

The target in experiment [1] is T1, Angiotensin-converting enzyme (Mus musculus) (UniProt P09470).
T1 sequence (whole entry): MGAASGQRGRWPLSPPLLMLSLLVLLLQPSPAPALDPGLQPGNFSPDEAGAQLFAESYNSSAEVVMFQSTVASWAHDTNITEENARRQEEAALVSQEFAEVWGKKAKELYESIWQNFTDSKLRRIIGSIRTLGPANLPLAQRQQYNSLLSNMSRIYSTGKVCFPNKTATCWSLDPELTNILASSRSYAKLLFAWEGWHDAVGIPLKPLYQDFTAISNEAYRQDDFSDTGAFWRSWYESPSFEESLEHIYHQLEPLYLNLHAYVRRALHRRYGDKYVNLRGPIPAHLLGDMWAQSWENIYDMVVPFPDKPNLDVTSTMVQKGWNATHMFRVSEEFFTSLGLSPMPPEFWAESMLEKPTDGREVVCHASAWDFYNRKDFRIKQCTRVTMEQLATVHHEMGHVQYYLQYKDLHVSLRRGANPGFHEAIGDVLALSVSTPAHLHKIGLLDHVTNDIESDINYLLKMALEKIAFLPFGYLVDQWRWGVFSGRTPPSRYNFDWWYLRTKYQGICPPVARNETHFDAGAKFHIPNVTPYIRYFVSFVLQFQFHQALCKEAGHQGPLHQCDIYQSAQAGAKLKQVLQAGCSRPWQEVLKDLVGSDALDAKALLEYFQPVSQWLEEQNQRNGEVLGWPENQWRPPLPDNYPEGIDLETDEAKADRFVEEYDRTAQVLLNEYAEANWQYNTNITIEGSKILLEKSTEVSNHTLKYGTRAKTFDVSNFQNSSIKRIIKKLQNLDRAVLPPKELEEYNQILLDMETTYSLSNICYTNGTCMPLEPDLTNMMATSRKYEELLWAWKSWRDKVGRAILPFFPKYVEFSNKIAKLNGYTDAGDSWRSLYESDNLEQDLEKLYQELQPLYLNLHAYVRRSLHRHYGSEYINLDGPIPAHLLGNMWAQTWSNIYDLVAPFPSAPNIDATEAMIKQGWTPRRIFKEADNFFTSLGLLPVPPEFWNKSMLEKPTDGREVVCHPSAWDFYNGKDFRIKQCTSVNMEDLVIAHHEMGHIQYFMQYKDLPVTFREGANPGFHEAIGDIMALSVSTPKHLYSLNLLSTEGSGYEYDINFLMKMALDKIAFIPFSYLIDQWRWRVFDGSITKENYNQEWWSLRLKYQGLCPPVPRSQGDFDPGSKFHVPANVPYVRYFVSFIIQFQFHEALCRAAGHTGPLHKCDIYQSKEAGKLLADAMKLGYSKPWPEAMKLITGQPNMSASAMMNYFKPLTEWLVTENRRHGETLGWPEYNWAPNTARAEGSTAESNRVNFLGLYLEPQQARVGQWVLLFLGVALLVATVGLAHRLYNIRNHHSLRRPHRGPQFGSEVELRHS
The experiment can be described thus: (§1) In vivo percent inhibition activity against lung Angiotensin I converting enzyme 2 hr after oral administration of a dose of 2.6 x 10e-5 mol/kg. It is filed as organism-based. In outline: (§2)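 Mice dosed orally in 10% ethanol/10% cremophor/80% water. At 2 h, [3H]trandaloprilate (0.5 µCi) given iv; 15 min later lungs homogenized at 4 °C in 50 mM Tris-HCl pH 8.0 with 1 mM NaCl, centrifuged, and radioactivity counted. Total binding from untreated mice; nonspecific binding from probe coinjected with 1000 equiv captopril.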

The target in experiment [2] is T2, Neprilysin (Mus musculus) (UniProt Q61391).
T2 sequence (whole entry): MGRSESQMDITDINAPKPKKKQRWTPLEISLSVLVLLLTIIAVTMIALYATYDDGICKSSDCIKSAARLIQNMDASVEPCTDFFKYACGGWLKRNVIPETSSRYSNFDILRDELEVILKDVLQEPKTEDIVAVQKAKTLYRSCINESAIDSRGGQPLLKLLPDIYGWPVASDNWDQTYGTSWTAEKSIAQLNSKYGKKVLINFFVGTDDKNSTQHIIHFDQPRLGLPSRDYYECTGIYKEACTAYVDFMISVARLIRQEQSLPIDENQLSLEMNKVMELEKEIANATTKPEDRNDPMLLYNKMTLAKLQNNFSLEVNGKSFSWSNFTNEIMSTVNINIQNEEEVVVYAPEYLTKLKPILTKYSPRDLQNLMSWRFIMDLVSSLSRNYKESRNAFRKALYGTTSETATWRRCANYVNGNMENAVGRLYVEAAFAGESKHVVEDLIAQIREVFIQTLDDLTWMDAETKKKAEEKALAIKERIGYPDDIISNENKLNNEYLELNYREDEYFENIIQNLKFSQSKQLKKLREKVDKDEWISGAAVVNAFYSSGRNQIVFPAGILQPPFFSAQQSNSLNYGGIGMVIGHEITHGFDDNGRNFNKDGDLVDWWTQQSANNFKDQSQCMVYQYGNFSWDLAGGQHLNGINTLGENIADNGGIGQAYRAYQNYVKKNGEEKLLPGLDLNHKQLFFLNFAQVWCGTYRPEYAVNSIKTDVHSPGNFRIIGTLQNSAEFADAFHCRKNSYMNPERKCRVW
Put plainly: (§3) In vivo percent inhibition activity against kidney Neutral endopeptidase 2 hr after oral administration of a dose of 2.6 x 10e-5 mol/kg. The experiment is classed as organism-based. The essentials:
(§4)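 Mice given a single oral dose in 10% ethanol/10% cremophor/80% water; kidneys taken 2 h later and homogenized at 4 °C in 50 mM Tris-HCl pH 7.4. Membrane fraction (100000g) preincubated 5 min at 25 °C with bestatin and captopril, then incubated 10 min with [3H]-D-Ala2-Leu-enkephalin (2 × 10^-8 M). [3H]Tyr-D-Ala-Gly counted; blanks contained 10^-5 M retrothiorphan.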

Experiment [3] has as its target T1, Angiotensin-converting enzyme (Mus musculus). Described as §1. The experiment is classed as functional, organism-based. In outline: as §2
Experiment [4] concerns the target T2, Neprilysin (Mus musculus). Described as §3. It is filed as functional, organism-based. In outline: as §4

Take `Cc1ccccc1C1CC[C@@H](C(=O)O)N1C(=O)CNC(=O)[C@@H](S)Cc1ccc(O)cc1` (single isomer, unassigned): the inhibition was 60% in experiment [1] and 44% in experiment [2].
As for `Cc1ccccc1[C@H]1CC[C@@H](C(=O)O)N1C(=O)CNC(=O)[C@@H](S)Cc1ccccc1`, the inhibition in experiment [3] stood at 57%; in experiment [4], 37%.
With `Cc1ccc([C@H]2CC[C@@H](C(=O)O)N2C(=O)CNC(=O)[C@@H](S)Cc2ccccc2)cc1`, the values for the inhibition in experiment [3] and in experiment [4] were 42% and 34%, respectively.
On to `O=C(NCC(=O)N1[C@@H](c2ccccc2)CC[C@H]1C(=O)O)[C@@H](S)Cc1ccccc1`, for which the values for the inhibition in experiment [3] and in experiment [4] were 63% and 75%, respectively.
On to `O=C(NCC(=O)N1[C@@H](c2ccccc2O)CC[C@H]1C(=O)O)[C@@H](S)Cc1ccc(O)cc1`, for which the inhibition in experiment [3] is 82%; in experiment [4], 69%.
As for `Cc1ccc([C@H]2CC[C@@H](C(=O)O)N2C(=O)CNC(=O)[C@@H](S)Cc2ccc(O)cc2)cc1`, the results for the inhibition in experiment [3] and in experiment [4] were 33% and 3%, respectively.
Regarding `O=C(NCC(=O)N1[C@@H](c2cccc(O)c2)CC[C@H]1C(=O)O)[C@@H](S)Cc1ccc(O)cc1`, the inhibition in experiment [1] is 89%; in experiment [4], 72%.
